In ChEMBL document CHEMBL1921722, “In vitro and in vivo evaluation of select kahalalide F analogs with antitumor and antifungal activities” (Bioorg Med Chem, 2011):
Values after ≈ are worked out from the molar mass of the structure shown. Active and inactive are the calls of the source.

Legend:
UO-31 [1] = experiment: Cytotoxicity against human UO31 cells assessed as cell growth at 80 nM by sulforhodamine B assay relative to control; assay type: functional; conditions: read-out: Activity
SR [2] = experiment: Cytotoxicity against human SR cells by sulforhodamine B assay; assay type: functional
Outline: (§1)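 NCI Developmental Therapeutics Program 60-cell-line human tumor panel screen, run at NCI. A single-concentration pre-screen was followed by a five-concentration dose-response in 10-fold steps. GI50 is the concentration that reduces growth of treated cells to half that of untreated control cells. TGI is the concentration that completely halts growth.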

SNB-75 [3] = experiment: Cytotoxicity against human SNB75 cells assessed as cell growth at 80 nM by sulforhodamine B assay relative to control; assay type: functional; conditions: read-out: Activity
Hs-578T [4] = experiment: Cytotoxicity against human Hs578T cells assessed as cell growth at 8 uM by sulforhodamine B assay relative to control; assay type: functional; conditions: read-out: Activity
NCI-H23 [5] = experiment: Cytotoxicity against human NCI-H23 cells assessed as cell growth at 8 nM by sulforhodamine B assay relative to control; assay type: functional; conditions: read-out: Activity
IGROV-1 [6] = experiment: Cytotoxicity against human IGROV1 cells by sulforhodamine B assay; assay type: functional; outline: as §1
A498 [7] = experiment: Cytotoxicity against human A498 cells by sulforhodamine B assay; assay type: functional
Outline: (§2)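 Run at NCI in the DTP 60-cell-line human tumor panel by standard procedure. Compounds were first screened at a single concentration, then tested at five tenfold-spaced concentrations. GI50 is the concentration reducing treated-cell growth to half that of untreated controls; TGI is the concentration completely halting growth.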

UO-31 [8] = experiment: Cytotoxicity against human UO31 cells by sulforhodamine B assay; assay type: functional; outline: as §1
NCI-H23 [9] = experiment: Antitumor activity against human NCI-H23 cells xenografted in mouse assessed as tumor cell killing at 4.7 mg/kg, ip qd for 4 days by MTT assay; assay type: functional, organism-based; design: dose 4.7 mg/kg
Outline: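 Hollow-fiber assay in mice. Tumor lines were grown in RPMI-1640 with 10% FBS and 2 mM glutamine. Cells at 2 × 10^6 cells/ml were loaded into 1 mm PVDF fibers (500,000 Da cutoff), heat-sealed at 2 cm and held 24–48 h at 37 °C, 5% CO2 before implantation. Compound was given IP. Fibers were collected the day after the fourth treatment for MTT (OD 540 nm, group means). A ≥50% cut in percent net growth versus vehicle counted as positive.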

NCI-H23 [10] = experiment: Cytotoxicity against human NCI-H23 cells assessed as cell growth at 8 uM by sulforhodamine B assay relative to control; assay type: functional; conditions: read-out: Activity
LOX IMVI [11] = experiment: Cytotoxicity against human LOXIMVI cells by sulforhodamine B assay; assay type: functional; outline: as §1
MOLT-4 [12] = experiment: Cytotoxicity against human MOLT4 cells assessed as cell growth at 800 nM by sulforhodamine B assay relative to control; assay type: functional; conditions: read-out: Activity
NCI-H322M = experiment: Cytotoxicity against human NCI-H322M cells assessed as cell growth at 8 uM by sulforhodamine B assay relative to control; assay type: functional; conditions: read-out: Activity
HCC 2998 = experiment: Cytotoxicity against human HCC2998 cells assessed as cell growth at 8 nM by sulforhodamine B assay relative to control; assay type: functional; conditions: read-out: Activity
K562 = experiment: Cytotoxicity against human K562 cells assessed as cell growth at 80 nM by sulforhodamine B assay relative to control; assay type: functional; conditions: read-out: Activity
NCI-H226 [13] = experiment: Cytotoxicity against human NCI-H226 cells assessed as cell growth at 80 uM by sulforhodamine B assay relative to control; assay type: functional; conditions: read-out: Activity
RXF 393 = experiment: Cytotoxicity against human RXF393 cells assessed as cell growth at 8 nM by sulforhodamine B assay relative to control; assay type: functional; conditions: read-out: Activity
MDA-MB-231 [14] = experiment: Cytotoxicity against human MDA-MB-231 cells assessed as cell growth at 80 uM by sulforhodamine B assay relative to control; assay type: functional; conditions: read-out: Activity
SF-268 = experiment: Cytotoxicity against human SF268 cells assessed as cell growth at 800 nM by sulforhodamine B assay relative to control; assay type: functional; conditions: read-out: Activity
U-251 = experiment: Cytotoxicity against human U251 cells by sulforhodamine B assay; assay type: functional; outline: as §1
MDA-MB-435 [15] = experiment: Cytotoxicity against human MDA-MB-435 cells by sulforhodamine B assay; assay type: functional; outline: as §1
SK-MEL-2 = experiment: Cytotoxicity against human SK-MEL-2 cells assessed as cell growth at 8 nM by sulforhodamine B assay relative to control; assay type: functional; conditions: read-out: Activity
PC-3 [16] = experiment: Cytotoxicity against human PC3 cells assessed as cell growth at 80 nM by sulforhodamine B assay relative to control; assay type: functional; conditions: read-out: Activity
MDA-MB-435 [17] = experiment: Cytotoxicity against human MDA-MB-435 cells assessed as cell growth at 8 uM by sulforhodamine B assay relative to control; assay type: functional; conditions: read-out: Activity
PC-3 [18] = experiment: Cytotoxicity against human PC3 cells assessed as cell growth at 80 uM by sulforhodamine B assay relative to control; assay type: functional; conditions: read-out: Activity
IGROV-1 [19] = experiment: Cytotoxicity against human IGROV1 cells assessed as cell growth at 8 nM by sulforhodamine B assay relative to control; assay type: functional; conditions: read-out: Activity
NCI-H226 [20] = experiment: Cytotoxicity against human NCI-H226 cells assessed as cell growth at 8 uM by sulforhodamine B assay relative to control; assay type: functional; conditions: read-out: Activity
Hs-578T [21] = experiment: Cytotoxicity against human Hs578T cells by sulforhodamine B assay; assay type: functional; outline: as §1
OVCAR-8 = experiment: Cytotoxicity against human OVCAR8 cells assessed as cell growth at 80 uM by sulforhodamine B assay relative to control; assay type: functional; conditions: read-out: Activity
MDA-MB-231 [22] = experiment: Cytotoxicity against human MDA-MB-231 cells assessed as cell growth at 8 nM by sulforhodamine B assay relative to control; assay type: functional; conditions: read-out: Activity
MOLT-4 [23] = experiment: Cytotoxicity against human MOLT4 cells assessed as cell growth at 8 nM by sulforhodamine B assay relative to control; assay type: functional; conditions: read-out: Activity
SNB-75 [24] = experiment: Cytotoxicity against human SNB75 cells assessed as cell growth at 80 uM by sulforhodamine B assay relative to control; assay type: functional; conditions: read-out: Activity
HL-60(TB) = experiment: Cytotoxicity against human HL-60(TB) cells assessed as cell growth at 80 uM by sulforhodamine B assay relative to control; assay type: functional; conditions: read-out: Activity
LOX IMVI [25] = experiment: Cytotoxicity against human LOXIMVI cells assessed as cell growth at 80 nM by sulforhodamine B assay relative to control; assay type: functional; conditions: read-out: Activity
SR [26] = experiment: Cytotoxicity against human SR cells assessed as cell growth at 800 nM by sulforhodamine B assay relative to control; assay type: functional; conditions: read-out: Activity
A498 [27] = experiment: Cytotoxicity against human A498 cells assessed as cell growth at 8 uM by sulforhodamine B assay relative to control; assay type: functional; conditions: read-out: Activity; outline: as §2
Candida albicans = experiment: Antimicrobial activity against Candida albicans ATCC 90028 by CLSI method; assay type: functional, organism-based
UACC-62 = experiment: Cytotoxicity against human UACC62 cells assessed as cell growth at 80 uM by sulforhodamine B assay relative to control; assay type: functional; conditions: read-out: Activity
NCI-H460 = experiment: Cytotoxicity against human NCI-H460 cells assessed as cell growth at 8 uM by sulforhodamine B assay relative to control; assay type: functional; conditions: read-out: Activity

What does the source list for `C/C=C1\NC(=O)[C@H](Cc2ccccc2)NC(=O)[C@@H](C(C)C)NC(=O)[C@@H]([C@@H](C)CC)NC(=O)[C@H](NC(=O)[C@H](NC(=O)[C@H](CCCNCc2ccc(N3CCOCC3)cc2)NC(=O)[C@H]2CCCN2C(=O)[C@H](NC(=O)[C@@H](NC(=O)[C@@H](NC(=O)[C@H](NC(=O)CCCC(C)C)C(C)C)[C@@H](C)O)C(C)C)C(C)C)[C@@H](C)CC)[C@@H](C)OC(=O)[C@H](C(C)C)NC1=O`?
growth at 0.08 µM (UO-31 [1]): 104%; GI50 (SR [2]): 3020 nM; LC50 (SR [2]): > 75900 nM; TGI (SR [2]; read-out: pTGI (converted)): 36300 nM; growth at 0.08 µM (SNB-75 [3]): 113%; growth at 8 µM (Hs-578T [4]): -46%; growth at 0.008 µM (NCI-H23 [5]): 105%; GI50 (IGROV-1 [6]): 813 nM; TGI (IGROV-1 [6]; read-out: pTGI (converted)): 2000 nM; GI50 (A498 [7]): 1580 nM; LC50 (A498 [7]): 7410 nM; TGI (A498 [7]; read-out: pTGI (converted)): 3470 nM; GI50 (UO-31 [8]): 1380 nM; TGI (UO-31 [8]; read-out: pTGI (converted)): 2690 nM; Activity (NCI-H23 [9]): inactive; growth at 8 µM (NCI-H23 [10]): -63%; GI50 (LOX IMVI [11]): 3160 nM; LC50 (LOX IMVI [11]): 57500 nM; TGI (LOX IMVI [11]; read-out: pTGI (converted)): 13500 nM; growth at 0.8 µM (MOLT-4 [12]): 95%; growth at 8 µM (NCI-H322M): -84%; growth at 0.008 µM (HCC 2998): 97%; growth at 0.08 µM (K562): 100%; growth at 80 µM (NCI-H226 [13]): -26%; growth at 0.008 µM (RXF 393): 111%; growth at 80 µM (MDA-MB-231 [14]): -43%; growth at 0.8 µM (SF-268): 90%; GI50 (U-251): 1000 nM; LC50 (U-251): 3890 nM; TGI (U-251; read-out: pTGI (converted)): 2000 nM; GI50 (MDA-MB-435 [15]): 1290 nM; TGI (MDA-MB-435 [15]; read-out: pTGI (converted)): 2450 nM; growth at 0.008 µM (SK-MEL-2): 105%; growth at 0.08 µM (PC-3 [16]): 97%; growth at 8 µM (MDA-MB-435 [17]): -88%; growth at 80 µM (PC-3 [18]): -67%; growth at 0.008 µM (IGROV-1 [19]): 104%; growth at 8 µM (NCI-H226 [20]): -55%; LC50 (Hs-578T [21]): > 75900 nM; GI50 (Hs-578T [21]; read-out: GI50): 453 nM; TGI (Hs-578T [21]; read-out: TGI): 444 nM; GI50 (Hs-578T [21]; read-out: pGI50 (converted)): 457 nM; TGI (Hs-578T [21]; read-out: pTGI (converted)): 2040 nM; growth at 80 µM (OVCAR-8): 28%; growth at 0.008 µM (MDA-MB-231 [22]): 95%; growth at 0.008 µM (MOLT-4 [23]): 103%; growth at 80 µM (SNB-75 [24]): -7%; growth at 80 µM (HL-60(TB)): -24%; growth at 0.08 µM (LOX IMVI [25]): 100%; growth at 0.8 µM (SR [26]): 103%; growth at 8 µM (A498 [27]): -51%; IC50 (Candida albicans): 5760 nM; MFC (Candida albicans): > 20 µM; MIC (Candida albicans): 20 µM (≈ 33.1 µg/mL); growth at 80 µM (UACC-62): -81%; growth at 8 µM (NCI-H460): -24%
